# Source: PubChem BioAssay
# Rows were chosen to be rich in hits. Some 3.1% of all compounds tested hit in one or more screens of this group.
# TAG inh = inhibitors of triacylglycerol accumulation. H9c2 cells, Nile Red lipid (TAG) fluorescence; cells loaded with 200 µM oleic acid. inhibition, % at 12.5 µM. hit rate 0.66% among 230,000. AID 651582;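 active means pattern-corrected inhibition of lipid staining of at least 50% with the nuclear-stain viability signal not falling by more than 50%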
# Beta cell apopt = blocks beta cell apoptosis; INS-1E cytokine-induced death, ATP luminescence, 48 h; percent of positive-control rescue, neutral wells zero; protection from apoptosis, % (concentration not given with the values); hit rate 0.8% among 300,000;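 active means Every replicate reaches about 75%, or at least half do and their mean reaches it too, limit read from the data; inconclusive means At least half of replicates reach the limit but their mean does not; inactive means Under half of replicates reach the limit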;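 further: higher means more ATP so stronger rescue from cytokine killing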
# T cruzi inh = blocks replication of Trypanosoma cruzi; T. cruzi beta-gal in NIH3T3, luminescence, 90 h; inhibition, % (test concentration not listed); hit rate 1.4% among 300,000; AID 1885;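 active means mean inhibition across valid replicates above about 55%, limit read from the data; inconclusive means mean below that limit but half or more replicates reach it; inactive means mean below it, under half of replicates reach it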;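 further: signal also drops with host cell toxicity which is not excluded here; higher percent means less beta-gal luminescence so fewer parasites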
#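 Assay system: NIH/3T3 host cells with β-galactosidase reporter T. cruzi; input: 5,000 host fibroblasts per well; compound: single 50 nL compound addition per well in DMSO; timing: ≥90 h infection period, 3 h prior cell attachment; measured by: GalScreen β-gal luminescence, detergent lysis, 60 min; evaluation: percent inhibition of parasite-derived β-gal signal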
# CSC inhib = blocks cancer stem cells; cancer stem cell-like cells viability, luminescence; inhibition, % at 7.5 µM; hit rate 1.1% among 300,000; AID 2717; in the data active means inhibition above about 75%; inconclusive means no clear call, values can overlap the other calls; tested in HMLE shEcad cells
# A1 inh = inhibitors of the anti-apoptotic protein A1, read as caspase activation | MEF A1-2A-BIM cells, Caspase-Glo 3/7 luminescence, 3 h; percent of clofoctol response, vehicle zero | caspase activation, % (concentration not given with the values) | hit rate 0.066% among 330,000 | AID 2462;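 active means over half of replicate activation scores above 10%, or exactly half above 10 with the replicate mean above 10; inconclusive means replicate mean below 10 yet half the replicates above 10; inactive means over half of replicates below 10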
# Calb FLC = affects C. albicans growth with fluconazole | hit rate 0.57% among 300,000 | growth inhibition, % (no concentration beside the values) | C. albicans CaCi-2 + fluconazole, Alamar Blue growth, 48 h;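 active means growth inhibition above about 58% in most replicates, limit read from the data, passing the limit was not always enough; inconclusive means exactly half the replicates above a set limit; inactive means most replicates below a set limit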;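 further: all wells also contain fluconazole at 8 µg/ml as a sub-toxic cotreatment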
# Hits are given with their value; n = inactive; u = inconclusive; x = no result shown.
SMILES,TAG inh,Beta cell apopt,T cruzi inh,CSC inhib,A1 inh,Calb FLC
CC(C)(C)C1CCC(OC(=O)C[N+]2(C)CCCCC2)CC1 (stereo unspecified),n,n,n,n,n,78.8
CN(CC(=O)Nc1ccc(F)cc1)C(=O)COC(=O)c1nc(Cl)ccc1Cl,n,x,x,x,x,x
CCCCCc1ccc(OCCC[n+]2ccccc2)c(CCCCC)c1,n,113,75,n,n,n
COc1ccccc1CNCC(O)Cn1c2ccccc2c2ccccc21 (stereo unspecified),n,102.6,n,n,n,u
Cc1c(CCOC(=O)CC23CC4CC(CC(C)(C4)C2)C3)sc[n+]1CC(=O)c1ccccc1,n,n,n,99.6,n,n
CC(CCc1ccccc1)NS(=O)(=O)c1ccccc1F (stereo unspecified),x,n,n,n,n,n
Cc1ccc(CNC(=O)CCSCc2ccc(C)cc2)cc1,x,n,n,n,n,n
CCOC(=O)c1cc2c(=O)n3ccccc3nc2n(C(C)C)c1=NC(=O)c1c(-c2c(F)cccc2Cl)noc1C,n,n,58.3,n,n,n
C/C(CCc1ccccc1)=N\NC(=S)NCCc1ccccc1,x,n,n,n,n,n
Cc1ccc(C#CC[N+]2(CC#Cc3ccc(C)cc3)CCCCC2)cc1,n,113,74,n,n,n
CCCOc1cccc(C(=O)Nc2cccnc2)c1,x,n,n,n,n,110
O=C(COC(=O)CC1Sc2ccccc2NC1=O)NCc1ccccc1 (stereo unspecified),n,x,n,n,n,n
O=C(/C=C/c1cn(-c2ccccc2)nc1-c1cccc(Cl)c1)N1CCN(c2ccccn2)CC1,n,n,73.1,n,n,n
O=C(NNC(=O)c1cc(-c2ccc(Cl)c(Cl)c2)nc2ccccc12)Nc1ccccc1,n,n,n,92,n,n
Cc1ccc(NC(=O)NCC2CCN(Cc3cccc(Cl)c3)CC2)cc1Cl,n,120,62,u,n,n
CC[C@H]1CC2CN3CCc4c([nH]c5c([C@H]6C[C@H]7[C@H](CC)CN(C)[C@@H](Cc8c6[nH]c6ccccc86)[C@H]7C(=O)OC)c(OC)ccc45)C(C(=O)OC)(C2)C13,x,n,n,103,n,n
O=C1NN(c2cccc(Br)c2)C(=O)/C1=C\c1ccccc1,x,n,n,109,n,n
COc1ccc(NC(=S)NN(C)C(=S)Nc2ccc(OC)cc2)cc1,x,n,n,123,n,n
COCCCNC(=O)Cn1nnc(-c2ccc(NC(=O)c3cccnc3)cc2)n1,x,97,n,n,n,n
CC(c1ccc(F)cc1)n1c(-c2ccc3ccccc3n2)n[nH]c1=S (stereo unspecified),x,n,n,n,n,n
CCN(CC)C(=O)Oc1ccc(Cl)c2cccnc12,n,n,n,n,n,n
O=C(Nc1ccc(Cl)cc1)Nc1nc(-c2ccccc2O)cs1,n,109,n,n,n,n
COCCNC(=O)CN(C(=O)CCC(=O)Nc1ccccn1)c1cc(C)ccc1C,n,n,n,n,n,n
COc1ccc(S(=O)(=O)N2CCCCC2)cc1NS(=O)(=O)c1ccc(CNC(C)=O)cc1,n,n,x,n,n,x
CC(=O)N(C1=C(N2CCOCC2)C(=O)c2ccccc2C1=O)c1ccc(C(=O)O)cc1,n,n,n,n,n,n
SMILES,TAG inh,Beta cell apopt,T cruzi inh,CSC inhib,A1 inh,Calb FLC
CNC(=O)COC(=O)c1ccccc1C(=O)c1ccc(Cl)c([N+](=O)[O-])c1,n,x,n,x,x,n
CC1CCCCC1NC(=O)CN1C(=O)NC(C)(c2cc(F)ccc2F)C1=O (stereo unspecified),n,n,x,n,n,x
COc1ccc(-n2nnnc2SC(C)C(=O)NC2CCCC2)cc1 (stereo unspecified),n,n,x,x,n,x
CC(C)C(=O)Nc1cc2c3c(c1)CCC(=O)N3CCC2,x,n,n,n,n,n
Cc1ccc(C(=O)Cn2nnc(-c3cccs3)n2)cc1,n,n,n,n,n,n
COc1ccccc1NS(=O)(=O)c1cc(NC(=O)C2CCC2)ccc1N1CCCCC1,n,n,57,n,n,n
O=S(=O)(Nc1cc(Sc2cccc3cccnc23)c(O)c2ccccc12)c1ccc(F)cc1,x,101.9,n,119.5,n,n
CC1CC/C(=C\c2ccc3c(c2)OCO3)C(=O)/C1=C/c1ccc2c(c1)OCO2 (stereo unspecified),n,n,n,81,n,n
Cn1c(CNc2ccc(Cl)cc2)nc2ccccc21,n,n,n,n,n,n
Cc1cc(C)n(-c2nc(NCCC(C)C)c3c4c(sc3n2)COC(C)(C)C4)n1,x,x,76,x,x,n
